PAFAH2 inh – inhibitors of human PAFAH2; AID 492956; 340,000 tested, 0.99% active; inhibition, % at 3.39 µM; Q99487; recombinant PAFAH2, FP-rhodamine activity probe, fluorescence polarization;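 active = inhibition above the mean over all tested compounds plus 3 SD, cut at about 30% in these data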;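 also: inhibitors block probe labeling of enzyme so polarization drops; 0% = enzyme with DMSO and 100% = wells lacking PAFAH2 protein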
PAFAH1B2 inh – PAFAH1B2 (human) inhibition; 340,000 tested, 1.2% active; AID 492953; inhibition, % at 3.39 µM; recombinant PAFAH1B2, FP-rhodamine activity probe, fluorescence polarization; P68402;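 active = inhibition above the mean of all tested compounds plus 3 SD, cut at about 24% in these data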;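 also: 0% = enzyme with DMSO and 100% = wells lacking PAFAH1B2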
pPAFAH FP inh – inhibitors of human plasma PAF acetylhydrolase (pPAFAH); Q13093; recombinant pPAFAH, FP-rhodamine probe fluorescence polarization; inhibition, % at 3.39 µM; 330,000 tested, 1.5% active; AID 463082;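 active = inhibition above the mean inhibition across the screen plus 3 SD, cut at about 25% in these data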;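 also: inhibitors block binding of the rhodamine activity-based probe so polarization drops; 0% = enzyme with DMSO and 100% = wells lacking pPAFAH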
Target sequence (Q13093 whole entry, looked up): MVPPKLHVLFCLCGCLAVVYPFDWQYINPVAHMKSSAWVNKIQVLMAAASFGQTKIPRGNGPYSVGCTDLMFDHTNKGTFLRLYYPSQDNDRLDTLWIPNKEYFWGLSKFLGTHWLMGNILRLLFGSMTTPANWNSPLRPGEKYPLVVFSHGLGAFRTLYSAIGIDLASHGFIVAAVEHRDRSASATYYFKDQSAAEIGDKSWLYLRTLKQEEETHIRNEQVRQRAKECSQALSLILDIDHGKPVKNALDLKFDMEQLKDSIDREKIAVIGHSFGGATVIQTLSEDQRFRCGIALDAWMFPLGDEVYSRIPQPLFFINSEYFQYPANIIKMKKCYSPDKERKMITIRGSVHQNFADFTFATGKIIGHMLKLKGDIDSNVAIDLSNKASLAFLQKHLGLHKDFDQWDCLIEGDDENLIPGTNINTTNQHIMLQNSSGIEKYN
Apaf1 inhib – blocks human Apaf-1 apoptosome activity | reconstituted apoptosome caspase-3 activity, DEVD-Rh110 fluorescence | 330,000 tested, 0.71% active | inhibition, % at 20 µM; active = inhibition of at least 40% at 20 µM;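 also: plate controls were DMSO wells for no effect and DEVD-CHO caspase inhibitor wells for full effect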
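System – cell-free apoptosome with Apaf-1, procaspase-3 and caspase-9 · Buffer or medium – pH 7.5 Hepes buffer with CHAPS, BSA, DTT · Also added – cytochrome c with DEVD-Rh110 · Times – 30 min compound preincubation, 50 min activation, room temperature · Technique – Rh110 fluorescence intensity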
PAFAH1B3 FP inh – inhibitors of human PAFAH1B3. recombinant PAFAH1B3, FP-rhodamine probe, fluorescence polarization. inhibition, % at 3.39 µM. Q15102. AID 492972. 340,000 tested, 0.28% active;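 active = inhibition above the screen-wide average of all tested compounds plus 3 SD, cut at about 25% in these data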;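 also: 0% = enzyme with DMSO only and 100% = wells lacking PAFAH1B3 protein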
Target sequence (Q15102 whole entry, looked up): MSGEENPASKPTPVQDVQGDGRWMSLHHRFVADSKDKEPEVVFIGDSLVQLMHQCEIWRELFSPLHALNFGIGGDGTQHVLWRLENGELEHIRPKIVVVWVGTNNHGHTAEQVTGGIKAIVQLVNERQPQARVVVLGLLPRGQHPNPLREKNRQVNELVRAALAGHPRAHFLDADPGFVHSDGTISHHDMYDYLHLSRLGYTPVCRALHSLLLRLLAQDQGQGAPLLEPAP
Starred values were filed as active, the others as inactive. In the library only some 3.1% were active in any assay of this set; here they are far more common.

Results for C=CCSc1n[nH]c2nc3c(c(=O)n12)C1(CCCC1)Cc1ccccc1-3 ?
PAFAH2 inh: 9; PAFAH1B2 inh: 44*; pPAFAH FP inh: 6; Apaf1 inhib: 4; PAFAH1B3 FP inh: 0

How did O=C(Nc1ccccc1Oc1ccccc1)c1ccccc1F do in these assays?
PAFAH2 inh: 2; PAFAH1B2 inh: 0; pPAFAH FP inh: 28*; Apaf1 inhib: 9; PAFAH1B3 FP inh: 3

What do the screens show for `OCCSc1nnc(Nc2ccccc2)s1`?
PAFAH2 inh: -7; PAFAH1B2 inh: 1; pPAFAH FP inh: 25*; Apaf1 inhib: 8; PAFAH1B3 FP inh: -1

Results for C#CCOCCOCCOCCNc1nc(N2CCN(C(=O)[C@H]([C@@H](C)CC)n3cc(CCCCN)nn3)CC2)nc(N2CCN(C(=O)[C@H](C)n3cc(CCC(=O)O)nn3)CC2)n1 ?
PAFAH2 inh: -4; PAFAH1B2 inh: 10; pPAFAH FP inh: 2; Apaf1 inhib: -1; PAFAH1B3 FP inh: 10

How did Cc1nn(C(=O)c2cccnc2)c(C)c1Sc1ccc(Br)cc1 do in these assays?
PAFAH2 inh: 0; PAFAH1B2 inh: 28*; pPAFAH FP inh: 0; Apaf1 inhib: 4; PAFAH1B3 FP inh: 6

Results for CN(C(=O)CSc1nnc(C2CC2)n1-c1ccccc1)C1CCS(=O)(=O)C1 (configuration not stated) ?
PAFAH2 inh: -9; PAFAH1B2 inh: 3; pPAFAH FP inh: 0; Apaf1 inhib: -5; PAFAH1B3 FP inh: -1

Results for NC(Cc1c[nH]c2ccc(OCc3ccccc3)cc12)C(=O)O (configuration not stated) ?
PAFAH2 inh: -1; PAFAH1B2 inh: 13; pPAFAH FP inh: 26*; Apaf1 inhib: 4; PAFAH1B3 FP inh: 9

How did CC(C)CNC(=O)c1cccc(NC(=O)CSc2ccc(Cl)cc2)c1 do in these assays?
PAFAH2 inh: -3; PAFAH1B2 inh: 30*; pPAFAH FP inh: 3; Apaf1 inhib: 11; PAFAH1B3 FP inh: 7

What do the screens show for `COc1ccccc1C(=O)NC1CCN(C(=O)Nc2ccc(F)cc2)CC1`?
PAFAH2 inh: -5; PAFAH1B2 inh: -3; pPAFAH FP inh: -6; Apaf1 inhib: 11; PAFAH1B3 FP inh: -3

What do the screens show for `COc1ccc(C(=O)OCC(=O)NC(=O)NCc2ccccc2)cc1[N+](=O)[O-]`?
PAFAH2 inh: 10; PAFAH1B2 inh: 7; pPAFAH FP inh: -3; Apaf1 inhib: 13; PAFAH1B3 FP inh: 7

Results for N#Cc1c(NC(=O)CSc2ncnc3sccc23)oc(-c2ccco2)c1-c1ccco1 ?
PAFAH2 inh: 22; PAFAH1B2 inh: 3; pPAFAH FP inh: 33*; Apaf1 inhib: 12; PAFAH1B3 FP inh: 16

Results for COc1ccc2c(c1)O[C@H](c1ccc3c(c1)OCO3)[C@@H](O)C2=O ?
PAFAH2 inh: -2; PAFAH1B2 inh: 1; pPAFAH FP inh: -1; Apaf1 inhib: 3; PAFAH1B3 FP inh: 3

How did COC(=O)c1sc(-c2ccc(Cl)cc2)cc1NC(=O)/C=C/C(=O)O do in these assays?
PAFAH2 inh: -2; PAFAH1B2 inh: 27*; pPAFAH FP inh: 3; Apaf1 inhib: 13; PAFAH1B3 FP inh: 5

How did O=C(NCCSc1ccc(Br)cc1)c1ccc2nc[nH]c2c1 do in these assays?
PAFAH2 inh: 2; PAFAH1B2 inh: 47*; pPAFAH FP inh: 30*; Apaf1 inhib: -1; PAFAH1B3 FP inh: 17

How did Cn1c(CNC(=O)c2ccc(Cl)cc2)nnc1SCC(=O)Nc1sc2c(c1C#N)CCCC2 do in these assays?
PAFAH2 inh: -1; PAFAH1B2 inh: 26*; pPAFAH FP inh: 4; Apaf1 inhib: 7; PAFAH1B3 FP inh: 3

How did CC(=O)c1c2c3c(c(Br)ccc3n(C)c1=O)C(=O)c1ccccc1-2 do in these assays?
PAFAH2 inh: -4; PAFAH1B2 inh: 3; pPAFAH FP inh: 29*; Apaf1 inhib: 14; PAFAH1B3 FP inh: 14

How did Cc1cc(N)ccc1N1CCCC1 do in these assays?
PAFAH2 inh: 16; PAFAH1B2 inh: 8; pPAFAH FP inh: 26*; Apaf1 inhib: 65*; PAFAH1B3 FP inh: 9

What do the screens show for `O=C(COC(=O)c1cc(S(=O)(=O)N2CCCC2)ccc1O)Nc1ccccc1Br`?
PAFAH2 inh: 49*; PAFAH1B2 inh: 2; pPAFAH FP inh: 2; Apaf1 inhib: 15; PAFAH1B3 FP inh: -2

Results for CCOC(=O)CC(NS(=O)(=O)c1ccc2[nH]c(=O)sc2c1)c1ccc(C)cc1 (configuration not stated) ?
PAFAH2 inh: 3; PAFAH1B2 inh: 2; pPAFAH FP inh: 5; Apaf1 inhib: 7; PAFAH1B3 FP inh: 7

How did O=C(O)c1cc(-c2ccccc2Cl)n(-c2ccccc2)n1 do in these assays?
PAFAH2 inh: -7; PAFAH1B2 inh: 29*; pPAFAH FP inh: 4; Apaf1 inhib: 0; PAFAH1B3 FP inh: 6

How did COC(CN1C(=O)C(=O)/C(=C(/O)c2ccccc2)C1c1ccccn1)OC (configuration not stated) do in these assays?
PAFAH2 inh: 8; PAFAH1B2 inh: 4; pPAFAH FP inh: -2; Apaf1 inhib: -8; PAFAH1B3 FP inh: 4

Results for COc1ccc(Cl)cc1Nc1nc(-c2sc(NC(=O)C(C)(C)C)nc2C)cs1 ?
PAFAH2 inh: 3; PAFAH1B2 inh: 2; pPAFAH FP inh: 10; Apaf1 inhib: 35; PAFAH1B3 FP inh: 10

Results for O=C(OCC(=O)N1CCN(C(=O)COC(=O)c2ccncc2)CC1)c1ccncc1 ?
PAFAH2 inh: -4; PAFAH1B2 inh: -2; pPAFAH FP inh: 27*; Apaf1 inhib: 1; PAFAH1B3 FP inh: -5

How did O=Cc1nc(-c2ccccc2Cl)n2ccccc12 do in these assays?
PAFAH2 inh: -2; PAFAH1B2 inh: 1; pPAFAH FP inh: 3; Apaf1 inhib: -18; PAFAH1B3 FP inh: 5

How did COc1ccc(N2CC(C(=O)Nc3nnc(SCC(=O)NCC4CCCO4)s3)CC2=O)cc1 (configuration not stated) do in these assays?
PAFAH2 inh: 4; PAFAH1B2 inh: 3; pPAFAH FP inh: 3; Apaf1 inhib: 2; PAFAH1B3 FP inh: 14

What do the screens show for `Cc1cc(C)nc(N2CCCC(C(=O)Nc3cccc(Cl)c3)C2)n1` (configuration not stated)?
PAFAH2 inh: -9; PAFAH1B2 inh: 0; pPAFAH FP inh: 3; Apaf1 inhib: 9; PAFAH1B3 FP inh: -7

How did Cc1ccc(NC(=O)CSCC(=O)Nc2cc(S(=O)(=O)N3CCOCC3)ccc2OC(C)C)cc1 do in these assays?
PAFAH2 inh: 5; PAFAH1B2 inh: -2; PAFAH1B3 FP inh: -2

What do the screens show for `Cc1[nH]c2ccc(C(=O)OC(C)C(=O)NC3(C#N)CCCCC3)cc2c1C` (configuration not stated)?
PAFAH2 inh: 13; PAFAH1B2 inh: 3; pPAFAH FP inh: 5; Apaf1 inhib: 6; PAFAH1B3 FP inh: 0

How did O=S(=O)(c1ccccc1)c1cc(O)ccc1O do in these assays?
PAFAH2 inh: 3; PAFAH1B2 inh: 1; pPAFAH FP inh: 2; Apaf1 inhib: -1; PAFAH1B3 FP inh: 2

How did O=C(CSc1n[nH]c(=O)[nH]c1=O)Nc1ccc2c(c1)C(=O)c1ccccc1C2=O do in these assays?
PAFAH2 inh: 10; PAFAH1B2 inh: 2; pPAFAH FP inh: 23; Apaf1 inhib: 6; PAFAH1B3 FP inh: 12

Results for Cc1ccc(CNC(=O)CCn2cc(-c3ccc(F)cc3)nc2-c2ccncc2)cc1 ?
PAFAH2 inh: 1; PAFAH1B2 inh: 29*; pPAFAH FP inh: 3; Apaf1 inhib: 0; PAFAH1B3 FP inh: 1

What do the screens show for `COc1ccccc1CNC(=O)CCN=C1NS(=O)(=O)c2ccccc21`?
PAFAH2 inh: 4; PAFAH1B2 inh: 5; pPAFAH FP inh: -3; Apaf1 inhib: -2; PAFAH1B3 FP inh: 5
